Measured values from ChEMBL document CHEMBL1123335, “Synthesis and class III antiarrhythmic activity of (phenylbut-2-enyl)ammonium salts. Effect of conformation on activity” (J Med Chem, 1986).
Values joined by “and” are separate entries in the source; they are usually repeats but may differ in a detail not shown here. Identical values can stand only once.

Experiments:
[1] = tested on: Canis familiaris; assay: Compound was evaluated for intraduodenal bioavailability in anesthetized dogs measured as mean blood pressure at a dose of 10/60 range; 13/23; type: ADME, organism-based, Canis lupus familiaris, Artery; details: dog, in vivo
Procedure, shortened: (§1)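 Pentobarbital-anesthetized (30 mg/kg i.v.) dogs, 8–20 kg, either sex. Compound given intraduodenally as a 0.5% tragacanth suspension, usually as two doses, the second cumulative. HR, BP, FRP and conduction were measured at 15, 30 and 45 min postdose. Mean BP reported as % change from control, low dose/high dose, for each animal.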

[2] = species on record: Canis familiaris; assay: Intracellular electrophysiology in canine potential (Vmax) at a dose range.; type: functional; details: Canis lupus familiaris
Procedure, shortened: (§2)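 Canine Purkinje fibers at 37 ± 0.5 °C, gassed 95:5 O2/CO2 (pH 7.35–7.40), stimulated at 1.0 Hz. Maximum upstroke velocity (Vmax) recorded by glass microelectrode after up to 1 h stabilization. Compounds tested at 10^-8–10^-4 M with 30 min exposure per concentration. Reported as maximum observed effect on Vmax and the concentration at which it occurred.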

[3] = species on record: Canis familiaris; assay: Intracellular electrophysiology in canine Purkinje fiber measured as concentration that caused 20% prolongation of action potential duration (APD95); type: functional, Canis lupus familiaris
Procedure, shortened: (§3)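 Canine Purkinje fibers superfused at 37 ± 0.5 °C, pH 7.35–7.40 (95:5 O2/CO2), paced at 1.0 Hz (2-ms pulses, 2× diastolic threshold). Fibers stabilized up to 1 h. Intracellular microelectrode (3 M KCl) recording of APD95, 30 min exposure per concentration across 10^-8–10^-4 M. Value is concentration giving 20% APD95 prolongation, or maximum prolongation with its concentration.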

[4] = species on record: Canis familiaris; assay: Intracellular electrophysiology in canine Purkinje fiber measured as maximum prolongation of APD95 observed at a dose of 10 uM; type: functional, Canis lupus familiaris; procedure, shortened: as §3
[5] = tested on: Canis familiaris; assay: In vivo antiarrhythmic efficacy in anesthetized dogs; 2/2
[6] = tested on: Canis familiaris; assay: In vivo antiarrhythmic efficacy in anesthetized dogs
[7] = tested on: Canis familiaris; assay: Compound was evaluated for intraduodenal bioavailability in anesthetized dogs measured as mean blood pressure at a dose of 10/30 range; 8/49; type: ADME, organism-based, Canis lupus familiaris, Artery; details: dog, in vivo; procedure, shortened: as §1
[8] = species on record: Canis familiaris; assay: Compound was evaluated for intracellular electrophysiology in canine Purkinje fiber measured as concentration that caused 20% prolongation of action potential duration (APD95) at a dose range of 0.01-10 uM; NR=Not reached; type: functional; details: Canis lupus familiaris; procedure, shortened: as §3
[9] = tested on: Canis familiaris; assay: Compound was evaluated for intraduodenal bioavailability in anesthetized dogs measured as mean blood pressure at a dose of 10/30 range; 6/2; type: ADME, organism-based, Canis lupus familiaris, Artery; details: dog, in vivo; procedure, shortened: as §1
[10] = species on record: Canis familiaris; assay: Compound was evaluated for intracellular electrophysiology in canine Purkinje fiber measured as concentration that caused 20% prolongation of action potential duration (APD95) at a dose range of 0.01-1 uM; type: functional, Canis lupus familiaris; procedure, shortened: as §3
[11] = species on record: Canis familiaris; assay: Compound was evaluated for intracellular electrophysiology in canine Purkinje fiber measured as maximum prolongation of APD95 observed at a dose of 1 uM; type: functional, Canis lupus familiaris; procedure, shortened: as §3
[12] = tested on: Canis familiaris; assay: Compound was evaluated for intraduodenal bioavailability in anesthetized dogs measured as mean blood pressure at a dose of 10/30 range; 8/8; type: ADME, organism-based, Canis lupus familiaris, Artery; details: dog, in vivo; procedure, shortened: as §1
[13] = species on record: Canis familiaris; assay: Compound was evaluated for intracellular electrophysiology in canine uM; type: functional; details: Canis lupus familiaris; procedure, shortened: as §2
[14] = species on record: Canis familiaris; assay: Compound was evaluated for intracellular electrophysiology in canine potential (Vmax) at 10 uM; type: functional; details: Canis lupus familiaris; procedure, shortened: as §2
[15] = species on record: Canis familiaris; assay: Compound was evaluated for intracellular electrophysiology in canine Purkinje fiber measured as maximum prolongation of APD95 observed at 10 uM; type: functional, Canis lupus familiaris; procedure, shortened: as §3
[16] = tested on: Canis familiaris; assay: Compound was evaluated for intraduodenal bioavailability in anesthetized dogs measured as mean blood pressure at a dose of 10/30 range; 10/31; type: ADME, organism-based, Canis lupus familiaris, Artery; details: dog, in vivo; procedure, shortened: as §1
[17] = species on record: Canis familiaris; assay: Compound was evaluated for intracellular electrophysiology in canine potential (Vmax) at a dose of 100 uM; type: functional; details: Canis lupus familiaris; procedure, shortened: as §2
[18] = tested on: Canis familiaris; assay: In vivo antiarrhythmic efficacy in anesthetized dogs; Inactive at 3 mg/kg
[19] = tested on: Canis familiaris; assay: In vivo antiarrhythmic efficacy in anesthetized dogs; 2/3
[20] = species on record: Canis familiaris; assay: Compound was evaluated for intracellular electrophysiology in canine potential (Vmax) at a dose of 1 uM; type: functional, Canis lupus familiaris; details: at 1 µM
[21] = species on record: Canis familiaris; assay: Compound was evaluated for intracellular electrophysiology in canine potential (Vmax) at a dose of 10 uM; type: functional, Canis lupus familiaris; procedure, shortened: as §2
[22] = species on record: Canis familiaris; assay: Compound was evaluated for intracellular electrophysiology in canine potential (Vmax) at a dose range of 0.01-10 uM; type: functional; details: Canis lupus familiaris; at 0.01 to 10 µM
Procedure, shortened: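 Isolated cardiac fibres superfused with bicarbonate/glucose salt solution gassed 95:5 O2/CO2 (pH 7.35–7.40), 37 ± 0.5 °C. Bipolar stimulation at 1.0 Hz with 2-ms square pulses at twice diastolic threshold. Intracellular recording with 3 M KCl glass microelectrodes after up to 1 h stabilization. Each concentration (10^-8–10^-4 M) applied for 30 min. Value is the maximum Vmax effect and the concentration at which it occurred, per study.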

[23] = species on record: Canis familiaris; assay: Compound was evaluated for intracellular electrophysiology in canine potential (Vmax) at a dose range of 100 uM; type: functional; details: Canis lupus familiaris; procedure, shortened: as §2
[24] = tested on: Canis familiaris; assay: Compound was evaluated for intraduodenal bioavailability in anesthetized dogs measured as mean blood pressure at a dose of 10/30 range; 2/16; type: ADME, organism-based, Canis lupus familiaris, Artery; details: dog, in vivo; procedure, shortened: as §1
[25] = species on record: Canis familiaris; assay: Compound was evaluated for intracellular electrophysiology in canine Purkinje fiber measured as maximum prolongation of APD95 observed at a dose range of 100 uM; type: functional, Canis lupus familiaris; procedure, shortened: as §3
[26] = species on record: Canis familiaris; assay: Compound was evaluated for intracellular electrophysiology in canine Purkinje fiber measured as concentration that caused 20% prolongation of action potential duration (APD95) at a dose range of 0.1-100 uM; type: functional, Canis lupus familiaris; procedure, shortened: as §3
[27] = species on record: Canis familiaris; assay: Compound was evaluated for intracellular electrophysiology in canine Purkinje fiber measured as concentration that caused 20% prolongation of action potential duration (APD95) at a dose range of 0.1-10 uM; type: functional, Canis lupus familiaris; procedure, shortened: as §3
[28] = species on record: Canis familiaris; assay: Compound was evaluated for intracellular electrophysiology in canine Purkinje fiber measured as concentration that caused 20% prolongation of action potential duration (APD95) at a dose range of 0.01-100 uM; type: functional, Canis lupus familiaris; procedure, shortened: as §3
[29] = species on record: Canis familiaris; assay: Compound was evaluated for intracellular electrophysiology in canine potential (Vmax) at 100 uM; type: functional; details: Canis lupus familiaris; procedure, shortened: as §2
[30] = species on record: Canis familiaris; assay: Compound was evaluated for intracellular electrophysiology in canine Purkinje fiber measured as maximum prolongation of APD95 observed at 1 uM; type: functional, Canis lupus familiaris; procedure, shortened: as §3
[31] = species on record: Canis familiaris; assay: Concentration at which maximum observed effect on the action potential (Vmax) at a dose range of 0.1-100 uM occurred; 2/2; type: functional, Canis lupus familiaris
[32] = tested on: Canis familiaris; assay: Compound was evaluated for intraduodenal bioavailability in anesthetized dogs measured as mean blood pressure at a dose of 3 range; type: ADME, organism-based, Canis lupus familiaris, Artery; details: dog, in vivo, other; procedure, shortened: as §1
[33] = tested on: Canis familiaris; assay: Compound was evaluated for intraduodenal bioavailability in anesthetized dogs measured as mean blood pressure at a dose of 10/30 range; 19/3; type: ADME, organism-based, Canis lupus familiaris, Artery; details: dog, in vivo; procedure, shortened: as §1

CCCCCCC[N+](CC)(CC)C/C=C\Cc1cccc(Cl)c1Cl.Cc1ccc(S(=O)(=O)[O-])cc1
Bioavailabiility [1]: 13% | Vmax [2]: Minimal | C20 [3]: 2 µM | APD95 [4]: 35%

CCCCCCC[N+](CC)(CC)C/C=C\Cc1ccc(Br)cc1.O=P([O-])(O)O
Vmax [2]: Minimal | Efficacy [5]: 2 | Effective dose [6]: 1 mg/kg and 3 mg/kg | C20 [3]: 5.7 µM

C[N+](C)(C)C/C=C\Cc1ccc(Cl)cc1.[Cl-]
Vmax [2]: Minimal | Bioavailabiility [7]: 8% | C20 [3]: 0.3 µM | APD95 [4]: 43%

CCCCCCC[N+](CC)(CC)C/C=C\Cc1ccccc1Cl.[Cl-]
C20 [8]: Not reached | Bioavailabiility [9]: 6% | Vmax [2]: Minimal | Efficacy [5]: 2 | C20 [10]: <0.1 µM | APD95 [11]: 72% | APD95 [4]: 16% | Bioavailabiility [12]: 8%

CC[N+](CC)(CC)CC#CCc1ccc(Cl)cc1.[I-]
Vmax [13]: -6% | C20 [3]: 0.3 µM | APD95 [4]: 53%

CCCCCCC[N+](CC)(CC)C/C=C\Cc1ccc(Cl)cc1.Cc1ccc(S(=O)(=O)[O-])cc1
APD95 [4]: 42% and 47% and 23%

CCN(CC)C/C=C\Cc1ccc([N+](=O)[O-])cc1.Cl
Vmax [14]: -13% | APD95 [15]: 25% | Bioavailabiility [16]: 10% | C20 [3]: 0.9 µM

CCN(CC)CC#CCc1ccc(Cl)cc1.Cl
Vmax [17]: -34% | C20 [8]: Not reached | APD95 [4]: -6%

CCCCCCC[N+](CC)(CC)C/C=C\Cc1ccc(Cl)cc1.O=P([O-])(O)O
Efficacy [5]: 2 | Effective dose [6]: 0.3 mg/kg | APD95 [4]: 28% and 29% and 23%

CCCCCCC[N+](CC)(CC)CCCCc1ccc(Cl)cc1.O=P([O-])(O)O [CLOFILIUM PHOSPHATE]
Effective dose [18]: 0.5 mg/kg | Efficacy [19]: 2 | APD95 [20]: 25% and 29% | APD95 [21]: 78% and 27% | Vmax [22]: -21% | Effective dose [6]: 0.1 mg/kg | C20 [3]: 2 µM | APD95 [4]: 29% and 46%

CCN(CC)C/C(C)=C(/C)Cc1ccc([N-]S(C)(=O)=O)cc1.[Na+]
Vmax [23]: -13% | Bioavailabiility [24]: 2% | APD95 [25]: 78% | C20 [3]: 2.2 µM

CCCCCCC[N+](CC)(CC)C/C=C/Cc1ccc(Cl)cc1.Cc1ccc(S(=O)(=O)[O-])cc1
C20 [3]: <1 µM and 1.9 µM and 1.4 µM

CCN(CC)C/C(C)=C(/C)Cc1ccc([N+](=O)[O-])cc1.Cl
C20 [26]: <0.1 µM | C20 [27]: 0.4 µM | C20 [28]: 0.05 µM | APD95 [15]: 66% and 55% | Vmax [29]: -28% and -52% | Max APD95 [30]: 27% | Efficacy [31]: 2 | Bioavailabiility [32]: 9% | Bioavailabiility [33]: 19% | Effective dose [6]: 0.1 mg/kg and 0.3 mg/kg
